Data from ChEMBL document CHEMBL1138069, “Synthesis and SAR of 1,3-disubstituted cyclohexylmethyl urea and amide derivatives as non-peptidic motilin receptor antagonists” (Bioorg Med Chem Lett, 2006).
pIC50: −log10 of the molar value. Activity calls are given as the source filed them. The rule behind the calls is not given here.

How the values were obtained:
[1] = target: Motilin receptor (Oryctolagus cuniculus) (UniProt A5A4K8); assay: Inhibition of [125]I-motilin binding to rabbit motilin receptor at 1 uM
Motilin receptor (Oryctolagus cuniculus), sequence (A5A4K8 as listed by the source): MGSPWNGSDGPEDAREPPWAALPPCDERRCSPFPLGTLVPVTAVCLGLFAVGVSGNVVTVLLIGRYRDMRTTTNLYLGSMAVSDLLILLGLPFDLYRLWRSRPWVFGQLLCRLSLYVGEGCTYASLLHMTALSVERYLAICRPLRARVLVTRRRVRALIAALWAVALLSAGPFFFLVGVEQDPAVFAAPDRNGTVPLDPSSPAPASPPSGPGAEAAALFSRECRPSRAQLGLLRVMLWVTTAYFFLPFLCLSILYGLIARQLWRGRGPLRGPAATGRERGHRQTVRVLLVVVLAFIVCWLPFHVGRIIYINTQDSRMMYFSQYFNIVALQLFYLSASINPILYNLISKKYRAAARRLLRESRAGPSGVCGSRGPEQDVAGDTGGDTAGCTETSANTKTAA

[2] = target: T1, Motilin receptor (Oryctolagus cuniculus, UniProt A5A4K8); assay: Inhibition of [125]I-motilin binding to rabbit motilin receptor
T1 sequence (A5A4K8 whole entry): as the sequence (A5A4K8 as listed by the source) above
Method in brief: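 Rabbit colon membranes, homogenized in Tris–HCl pH 7.5 and centrifuged, with the pellet stored frozen. Bound tracer was separated by centrifugation. Nonspecific binding was taken with unlabeled porcine motilin. IC50 values are means of at least two separate determinations.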

[3] = target: T2, Motilin receptor (Homo sapiens, UniProt O43193); assay: Agonist activity at human motilin receptor transfected in HEK293 cells assessed as inhibition of motilin-induced intracellular calcium mobilization at 30 uM; assay type: functional, cell-based
T2 sequence (O43193 whole entry): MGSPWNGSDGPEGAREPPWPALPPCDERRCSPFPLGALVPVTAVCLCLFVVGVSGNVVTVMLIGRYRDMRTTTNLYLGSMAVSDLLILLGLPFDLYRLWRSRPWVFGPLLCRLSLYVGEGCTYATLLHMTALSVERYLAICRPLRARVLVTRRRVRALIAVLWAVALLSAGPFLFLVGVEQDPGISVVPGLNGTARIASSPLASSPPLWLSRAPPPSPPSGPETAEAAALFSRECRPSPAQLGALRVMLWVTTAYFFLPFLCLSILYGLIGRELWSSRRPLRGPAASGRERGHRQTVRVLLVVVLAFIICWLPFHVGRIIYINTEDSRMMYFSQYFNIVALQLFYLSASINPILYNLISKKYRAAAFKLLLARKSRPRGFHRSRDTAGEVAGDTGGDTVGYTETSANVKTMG

[4] = target: Motilin receptor (Oryctolagus cuniculus) (UniProt A5A4K8); assay: Agonist activity at rabbit duodenum motilin receptor by tissue contractility assay at 10 uM; assay type: functional
[5] = target: T1, Motilin receptor; assay: Activity at rabbit duodenum motilin receptor by tissue contractility assay; assay type: functional
[6] = target: T2, Motilin receptor; assay: Activity at human motilin receptor transfected in HEK293 cells assessed as inhibition of motilin-induced intracellular calcium mobilization; assay type: functional, cell-based
[7] = target: T1, Motilin receptor; assay: Inhibition of [125]I-motilin binding to rabbit motilin receptor

| SMILES | inhibition [1] [%] | pIC50 [2] | Activity [3] | Activity [4] | other results |
| --- | --- | --- | --- | --- | --- |
| CC(C)(C)C(=O)N(Cc1ccccc1)C1CCCC(CN(C(=O)Nc2ccccc2)c2cccc(OCCN3CCOCC3)c2)C1 (racemic) | 50 |  |  |  |  |
| COc1cccc(C(=O)N(Cc2cccc(Cl)c2)C2CCC(CN(C(=O)Nc3ccccc3)c3cccc(OCCN4CCOCC4)c3)CC2)c1 (racemic) | 6 |  |  |  |  |
| O=C(Nc1ccccc1)N(c1cccc(OCCN2CCOCC2)c1)C1CCC(CN(Cc2cccc(Cl)c2)C(=O)C(Cl)(Cl)Cl)C1 (stereo unspecified) | 4 |  |  |  |  |
| O=C(Nc1ccccc1)N(CC1CCCC(N(Cc2cccc(C(F)(F)F)c2)C(=O)C(Cl)(Cl)Cl)C1)c1cccc(OCCN2CCOCC2)c1 (racemic) | 58 |  |  |  |  |
| O=C(Nc1ccccc1)N(CC1CCCC(N(Cc2ccccc2)C(=O)CCc2ccccc2)C1)c1cccc(OCCN2CCOCC2)c1 (stereo unspecified) |  | 6.14 |  |  |  |
| O=C(Nc1ccccc1)N(CC1CCCC(N(Cc2ccccc2)C(=O)c2ccc(-c3ccccc3)cc2)C1)c1cccc(OCCN2CCOCC2)c1 (racemic) | 3 |  |  |  |  |
| COc1cccc(C(=O)NC2CCCC(CN(C(=O)Nc3ccccc3)c3cccc(OCCN4CCOCC4)c3)C2)c1 (racemic) | 26 |  |  |  |  |
| O=C(Nc1ccccc1)N(CC1CCCC(N(Cc2cccc([N+](=O)[O-])c2)C(=O)C(Cl)(Cl)Cl)C1)c1cccc(OCCN2CCOCC2)c1 (racemic) |  | 7.46 |  |  |  |
| O=C(Nc1ccccc1)N(CC1CCCC(N(Cc2ccccc2)C(=O)c2ccco2)C1)c1cccc(OCCN2CCOCC2)c1 (racemic) |  | 6.18 |  |  |  |
| O=C(c1ccc(F)cc1)N(CC1CCCC(N(Cc2ccccc2)C(=O)C(Cl)(Cl)Cl)C1)c1cccc(OCCN2CCCC2)c1 (racemic) |  | 7.24 | inactive | inactive | pIC50 [5]: 7.57 |
| O=C(c1ccc(F)cc1)N(CC1CCCC(N(Cc2cccc(Cl)c2)C(=O)C(Cl)(Cl)Cl)C1)c1cccc(OCCN2CCCC2)c1 (racemic) |  | 7.24 | inactive | inactive | pIC50 [6]: 6.57 |
| CC(C)(C)C(=O)N(Cc1ccccc1)[C@@H]1CCC[C@H](CN(C(=O)c2ccc(F)cc2)c2cccc(OCCN3CCCC3)c2)C1 |  |  | inactive | inactive | pIC50 [6]: 6.47 |
| O=C(Nc1ccccc1)N(CC1CCCC(NCc2cccc(Cl)c2)C1)c1cccc(OCCN2CCOCC2)c1 (racemic) | 28 |  |  |  |  |
| O=C(Nc1ccccc1)N(CC1CCCC(N(Cc2ccccc2)C(=O)C(Cl)(Cl)Cl)C1)c1cccc(OCCN2CCOCC2)c1 (racemic) |  | 6.02 |  |  |  |
| CC(C)(C)C(=O)N(Cc1ccccc1)C1CCCC(CN(C(=O)c2ccc(F)cc2)c2cccc(OCCN3CCOCC3)c2)C1 (racemic) |  | 6.11 | inactive | inactive |  |
| O=C(Nc1ccccc1)N(CC1CCCC(N(Cc2cccc(Cl)c2)C(=O)C(Cl)(Cl)Cl)C1)c1cccc(OCCN2CCOCC2)c1 (racemic) | 23 |  |  |  |  |
| O=C(c1ccc(F)cc1)N(CC1CCCC(N(Cc2cccc(Cl)c2)C(=O)C(Cl)(Cl)Cl)C1)c1cccc(OCCN2CCCCC2)c1 (racemic) |  | 7.20 | inactive | inactive | pIC50 [6]: 6.64; pIC50 [5]: 7.68 |
| CC(C)(C)C(=O)N(Cc1ccccc1)[C@H]1CCC[C@@H](CN(C(=O)c2ccc(F)cc2)c2cccc(OCCN3CCCC3)c2)C1 |  |  | inactive | inactive | pIC50 [6]: 5.61 |
| CC(C)(C)C(=O)N(Cc1ccccc1)C1CCCC(CN(C(=O)c2ccc(F)cc2)c2cccc(OCCN3CCCC3)c2)C1 (racemic) |  |  | inactive | inactive | pIC50 [6]: 6.00 |
| CC(C)(C)C(=O)N(Cc1ccccc1)C1CCCC(CN(C(=O)Nc2ccccc2)c2cccc(OCCN3CCCC3)c2)C1 (racemic) |  |  |  |  | pIC50 [7]: 7.68 |
| COc1cccc(C(=O)N(Cc2cccc(Cl)c2)C2CCCC(CN(C(=O)Nc3ccccc3)c3cccc(OCCN4CCOCC4)c3)C2)c1 (racemic) |  | 6.19 |  |  |  |
| O=C(Nc1ccccc1)N(CC1=C[C@@](Cc2cccc(Cl)c2)(NC(=O)C(Cl)(Cl)Cl)CC1)c1cccc(OCCN2CCOCC2)c1 |  | 8.00 |  |  |  |
| O=C(c1ccc(F)cc1)N(CC1CCCC(N(Cc2cccc([N+](=O)[O-])c2)C(=O)C(Cl)(Cl)Cl)C1)c1cccc(OCCN2CCCC2)c1 (stereo unspecified) |  | 7.85 | inactive | inactive | pIC50 [6]: 7.28 |
| O=C(Nc1ccccc1)N(CC1CCCC(N(Cc2ccccc2)C(=O)c2cccc([N+](=O)[O-])c2)C1)c1cccc(OCCN2CCOCC2)c1 (racemic) |  | 5.94 |  |  |  |
| O=C(Nc1ccccc1)N(CC1=C[C@@](Cc2ccccc2)(NC(=O)C(Cl)(Cl)Cl)CC1)c1cccc(OCCN2CCOCC2)c1 |  | 7.70 |  |  |  |
